# TRPC4 PAM = allosteric potentiators of mouse TRPC4 channel; Q9QUQ5; HEK293 TRPC4beta/mu-opioid, DAMGO EC20, Fluo-4 Ca2+ flux; stronger effect = higher value; B-score at 10 µM; hit rate 0.42% among 310,000;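 active = B-score of calcium response area above 5 SD of library B-scores, with initial fluorescence ratio within 5 SD of library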;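 note: B-score of integrated fluorescence ratio over time as area under calcium response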
# Target sequence (Q9QUQ5 whole entry, looked up): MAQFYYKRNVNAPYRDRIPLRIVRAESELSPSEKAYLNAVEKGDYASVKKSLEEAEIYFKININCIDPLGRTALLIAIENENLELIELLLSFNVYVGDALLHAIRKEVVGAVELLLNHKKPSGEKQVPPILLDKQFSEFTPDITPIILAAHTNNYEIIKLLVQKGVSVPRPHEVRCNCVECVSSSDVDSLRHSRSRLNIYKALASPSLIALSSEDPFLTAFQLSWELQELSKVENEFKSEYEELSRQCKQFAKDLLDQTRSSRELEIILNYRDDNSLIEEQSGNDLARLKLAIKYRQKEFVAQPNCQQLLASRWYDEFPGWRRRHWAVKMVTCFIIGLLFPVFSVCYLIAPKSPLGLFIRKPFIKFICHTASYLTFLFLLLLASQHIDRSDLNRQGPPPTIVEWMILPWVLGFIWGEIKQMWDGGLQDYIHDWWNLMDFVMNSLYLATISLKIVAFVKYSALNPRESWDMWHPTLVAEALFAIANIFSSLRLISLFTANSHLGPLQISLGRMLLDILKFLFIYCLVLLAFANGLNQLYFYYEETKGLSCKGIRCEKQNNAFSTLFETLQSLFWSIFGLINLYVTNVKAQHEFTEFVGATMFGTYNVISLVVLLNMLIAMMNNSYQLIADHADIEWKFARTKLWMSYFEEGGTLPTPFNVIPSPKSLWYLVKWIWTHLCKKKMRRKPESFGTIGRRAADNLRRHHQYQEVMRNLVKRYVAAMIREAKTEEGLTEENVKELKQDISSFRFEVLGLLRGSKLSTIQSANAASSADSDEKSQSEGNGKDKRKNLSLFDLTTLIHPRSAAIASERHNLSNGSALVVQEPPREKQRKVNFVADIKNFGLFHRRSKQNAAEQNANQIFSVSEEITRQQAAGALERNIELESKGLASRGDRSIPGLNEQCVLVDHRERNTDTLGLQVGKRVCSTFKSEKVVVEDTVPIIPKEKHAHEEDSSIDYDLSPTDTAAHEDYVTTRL
# TRPC4 block = blocks the mouse TRPC4 cation channel; HEK293 TRPC4beta/mu-opioid, DAMGO-evoked Fluo4 calcium flux; stronger effect = lower value; B-score at 10 µM; Q9QUQ5; hit rate 0.39% among 300,000;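 active = B-score over 3 SD under the library average, no early fluorescence shift, positive overall ratio signal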
#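 Assay system: TRPC4beta/mu-opioid receptor HEK293 cell line; compound dosing: single concentration per test compound; detection: Fluo4 Ca2+ flux fluorescence; evaluation: per-well B score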
# TRPC6 inh = blocks the mouse TRPC6 cation channel | Q61143 | HEK293-TRPC6, membrane potential dye, ACh-evoked depolarization; stronger effect = lower value | B-score at 10 µM | hit rate 1.1% among 310,000;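 active = B-score under library mean minus 3 SD, initial fluorescence not abnormally high, positive integrated signal ratio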;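 note: B-score derived from integrated fluorescence ratio over the kinetic read; more negative B-score means stronger inhibition of depolarization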
# TRPC6 act = activates the mouse TRPC6 cation channel | AID 2550 | B-score at 10 µM | HEK293-TRPC6 membrane potential dye fluorescence; stronger effect = higher value | hit rate 0.13% among 310,000;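 active = B-score of the integrated fluorescence ratio above library mean plus 3 SD, and starting fluorescence ratio within library mean plus 5 SD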;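 note: higher score means more depolarization so channel activation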
# TRPC4 act = opens the mouse TRPC4 cation channel. Q9QUQ5. HEK293 TRPC4beta/mu-opioid, Fluo4 calcium fluorescence; stronger effect = higher value. B-score at 10 µM. hit rate 0.49% among 310,000. AID 2237;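 active = B-score above 5 SD of library B-scores, and initial fluorescence ratio not above library mean plus 5 SD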;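 note: positive B-score marks a calcium rise read as TRPC4 activation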
#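 Test system: HEK293 cells stably co-expressing mouse TRPC4beta and mu-opioid receptor | Schedule: Fluo4 dye loading 45 min at room temperature, 110 s recording | Measured by: Kinetic Fluo4 calcium fluorescence, 5 s baseline at 1 Hz | Evaluation: B score of integrated ratio | Controls: Buffer (low) and maximal DAMGO (high)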
# TRPC4 sel inh 2 = mouse TRPC4 off-target activity of TRPC6 inhibitors, second screen | HEK293 TRPC4/MOR, membrane potential dye fluorescence; channel activated by saturating DAMGO dose | hit rate 42% among 920 | shares compounds with TRPC6 inh | inhibition, % at 10 µM | AID 2776;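 active = compounds whose fluorescence signal differed from control wells by over 3 SD, either direction, in both duplicate plates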
# TRPC4 spec = mouse TRPC4 off-target activity of TRPC6 inhibitors; shares compounds with TRPC6 inh; HEK293 TRPC4/mu-opioid, membrane potential fluorescence; activity change, negative = inhibition, % at 10 µM; hit rate 61% among 920;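 active = rise or fall in signal beyond 3 SD of buffer-only wells in both replicate plates, either sign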;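 note: integrated kinetic ratio of fluorescence range over baseline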
# HEK293 MPD ctr 2-1 = second counter-screen for TRPC6 inhibitors: parental HEK293 cells. parental HEK293 membrane potential dye fluorescence; maximal acetylcholine challenge after compound addition. signal change vs control, % at 10 µM. hit rate 31% among 920. AID 2779. shares compounds with TRPC6 inh;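 active = membrane potential signal moving either way by over 3 SD of the maximum-effect control, in both duplicate plates, meaning non-specific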
# HEK293 MPD ctr-1 = counter-screen for TRPC6 inhibitors: effect in parental HEK293 cells | shares compounds with TRPC6 inh | parental HEK293 membrane potential dye fluorescence | membrane potential signal change, % at 10 µM | hit rate 60% among 920 | AID 2780;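 active = membrane potential signal shifting up or down by more than 3 SD of buffer-only wells, on both duplicate plates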
# HEK293 MPD ctr-2 = parental HEK293 nonspecific activity of TRPC6 modulators. AID 488924. membrane potential dye fluorescence. hit rate 51% among 2,400. shares compounds with TRPC6 inh. membrane potential signal change, % at 10 µM;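 active = membrane potential signal moves up or down beyond 5 SD from buffer-only wells, on both duplicate plates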
# HEK293 MPD ctr 2-2 = parental HEK293 nonspecific activity of TRPC6 modulators, second screen; shares compounds with TRPC6 inh; membrane potential dye fluorescence; after compound, maximal acetylcholine stimulation; inhibition, % at 10 µM; hit rate 14% among 2,400; AID 488926;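 active = membrane potential signal drops by more than 5 SD from the mean control signal, in both duplicate plates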;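 note: plate controls were acetylcholine ECmax control wells for no effect and buffer only wells for full effect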
# TRPC4/MOR mod = tests whether TRPC6 modulators also affect mouse TRPC4; shares compounds with TRPC6 inh; HEK293 TRPC4/mu-opioid, membrane potential fluorescence; percent change from control (negative = decrease, positive = increase), % at 10 µM; hit rate 69% among 2,400; AID 488927;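 active = membrane potential signal moved up or down beyond 5 SD of buffer control wells, in both duplicate plates, actives on both sides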;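 note: plate controls were assay buffer wells for no effect and DAMGO maximal-effect wells for full effect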
# TRPC4/MOR inh 2 = mouse TRPC4 off-target activity of TRPC6 modulators, second screen. inhibition, % at 10 µM. AID 488928. hit rate 55% among 2,400. HEK293 TRPC4/mu-opioid, membrane potential dye fluorescence; stimulated with maximal-effect DAMGO. shares compounds with TRPC6 inh;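 active = drop in membrane potential signal beyond 5 SD of the control wells in both duplicate plates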;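 note: TRPC4 counter screen for TRPC6 hits run under conditions tuned for TRPC6 not TRPC4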
# TRPC6 inh conf = mouse TRPC6 inhibitor confirmation | shares compounds with TRPC6 inh | HEK293-TRPC6, membrane potential dye, ACh-evoked depolarization | inhibition, % at 10 µM | hit rate 43% among 3,300;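 active = fluorescence ratio falls more than 5 SD below the full-stimulation control mean, in both duplicate runs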;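 note: integrated fluorescence ratio of peak minus minimum over baseline after agonist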
# TRPC6 act confirm = mouse TRPC6 activator confirmation. shares compounds with TRPC6 inh. HEK293-TRPC6 membrane potential dye fluorescence, FDSS. activation, % at 10 µM. hit rate 11% among 2,800;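 active = ratio signal rise beyond 5 SD above unstimulated control wells' mean, seen in both duplicate runs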;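 note: plate controls were buffer EC0 wells for no effect and acetylcholine ECmax response for full effect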
# Numbers without * were called inactive; i = inactive; / = no result given; + = active, no number. Sampled rows, rich in hits. Any-hit rate of the full collection: about 2.3%.
SMILES,TRPC4 PAM,TRPC4 block,TRPC6 inh,TRPC6 act,TRPC4 act,HEK293 MPD ctr-2,HEK293 MPD ctr 2-2,TRPC4/MOR mod,TRPC4/MOR inh 2,TRPC6 inh conf,TRPC6 act confirm,others
CS(=O)(=O)N(CC(=O)NCc1ccc(Cl)cc1)C1CCCCC1,i,i,i,i,i,/,/,/,/,/,/,
Cc1ccc(-c2cnc(NCc3cc4c(cc3[N+](=O)[O-])OCO4)n2C)cc1C,i,i,i,i,i,/,/,/,/,/,/,
CN(CC(=O)Nc1ccccc1Cl)C(=O)COC(=O)CCN1C(=O)C2CC=CCC2C1=O (configuration not stated),i,i,i,i,i,/,/,/,/,/,/,
CC(=O)c1ccc(Nc2cc(C)nc3ccc(C)cc23)cc1,i,i,-9.5*,i,i,/,/,/,/,i,i,TRPC4 sel inh 2=77%*;TRPC4 spec=-12%*;HEK293 MPD ctr 2-1=14%*;HEK293 MPD ctr-1=-276%*
CN1CCN(c2ccc(CNC(=O)c3cc4ccccc4o3)cc2)CC1,i,i,-5.3*,i,i,i,i,i,32%*,i,i,
COc1ccc(CCn2c(=N)c(C(=O)NC3CCCC3)cc3c(=O)n4ccccc4nc32)cc1OC,i,i,-5.2*,i,i,-154%*,i,-33%*,52%*,42%*,i,
COC(=O)c1[nH]c2ccccc2c1NC(=O)CN1CC(C)OC(C)C1 (configuration not stated),i,i,i,i,i,/,/,/,/,/,/,
COc1ccc(-c2csc(NC(=O)CCCc3nc4ccccc4c(=O)[nH]3)n2)cc1OC,i,i,-5.2*,i,i,i,i,14%*,i,i,/,
COc1ccc(C(=O)C2CCCN(Cc3cccn3-c3ccccn3)C2)cc1F (configuration not stated),i,i,-12*,i,i,/,/,/,/,107%*,i,TRPC4 sel inh 2=16%*;TRPC4 spec=i;HEK293 MPD ctr 2-1=21%*;HEK293 MPD ctr-1=-0.1%*
CN1CCN(S(=O)(=O)c2cccc(C(=O)N(C)CC(=O)Nc3ccc(F)c(F)c3F)c2)CC1,i,i,i,i,i,/,/,/,/,/,/,
CN(C)c1ccc(/C=C/C(=O)c2c(O)c3ccccc3oc2=O)cc1,i,i,i,131*,102*,+,+,492%*,144%*,/,944%*,
Cc1ccc(Nc2[nH]c(=O)c3ccccc3c2C(=O)c2ccccc2)cc1,i,i,i,i,i,/,/,/,/,/,/,
COc1ccc2c(c1)c(C(O)CN1CCC(Cc3ccccc3)CC1)c(C)n2C (configuration not stated),i,i,-12*,i,i,/,/,/,/,78%*,i,TRPC4 sel inh 2=26%*;TRPC4 spec=-13%*;HEK293 MPD ctr 2-1=i;HEK293 MPD ctr-1=-221%*
Cc1cc(C)c(OCCCNCc2ccccc2)c(Br)c1,i,i,i,i,i,/,/,/,/,/,/,
CN(C)CCOc1cccc(Cl)c1,i,i,i,i,i,/,/,/,/,/,/,
COc1ccc(-c2nnc3sc(C4CCCCC4)nn23)cc1OC,i,i,i,13*,i,144%*,i,40%*,i,i,86%*,
Nc1ccc(C23CC4CC(CC(CO)(C4)C2)C3)cc1,i,i,i,i,i,/,/,/,/,/,/,
Cc1c(C(=O)Nc2cc(F)ccc2F)sc2nc3n(c(=O)c12)CCCCC3,i,i,i,i,i,/,/,/,/,/,/,
Cc1ccc(S(=O)(=O)NCc2ccc(N3CCN(C(=O)OC(C)(C)C)CC3)cc2)cc1,i,i,i,i,i,/,/,/,/,/,/,
O=C(COc1ccc([N+](=O)[O-])cc1)NCCC1=CCCCC1,i,i,i,i,i,/,/,/,/,/,/,
COc1ccc2nc(N(CCN(C)C)C(=O)c3ccc4c(c3)OCCO4)sc2c1,i,i,-5.1*,i,i,i,i,-24%*,72%*,64%*,i,
CCN(CC)CCn1c(C)nc2ccccc21,i,i,i,i,i,/,/,/,/,/,/,
Cc1ccc(C)c(CSc2nnc([C@@H](N)C(C)C)o2)c1,i,i,i,i,i,/,/,/,/,/,/,
CCCn1c(=N)c(C(=O)NC2CCCC2)cc2c(=O)n3cccc(C)c3nc21,i,i,-6.8*,i,i,/,/,/,/,78%*,i,TRPC4 sel inh 2=62%*;TRPC4 spec=-14%*;HEK293 MPD ctr 2-1=-32%*;HEK293 MPD ctr-1=-170%*
O=C(Oc1ccc(F)c(F)c1)c1ccc2c(=O)n3c(nc2c1)CCC3,i,i,-5.1*,i,i,i,i,i,i,i,i,
SMILES,TRPC4 PAM,TRPC4 block,TRPC6 inh,TRPC6 act,TRPC4 act,HEK293 MPD ctr-2,HEK293 MPD ctr 2-2,TRPC4/MOR mod,TRPC4/MOR inh 2,TRPC6 inh conf,TRPC6 act confirm,others
C=CCS(=O)(=O)N1CCCC(N2CCN(c3ccccc3OC)CC2)C1 (configuration not stated),i,i,i,i,i,/,/,/,/,/,/,
CC(C)N(C(=O)CS(=O)(=O)c1ccc(Cl)c(Cl)c1)C(C)C,i,i,i,i,i,/,/,/,/,/,/,
CN1CCN(c2ccc(NC(=O)COc3ccccc3Cl)cc2)CC1,i,i,-9.2*,i,i,/,/,/,/,i,i,TRPC4 sel inh 2=58%*;TRPC4 spec=-11%*;HEK293 MPD ctr 2-1=i;HEK293 MPD ctr-1=-186%*
CCNC(=S)N1CCN(S(=O)(=O)c2ccc(C)c(C)c2)CC1,i,i,-5.4*,i,i,i,i,i,i,i,/,
O=[N+]([O-])c1ccc(NC(=S)NCCc2ccc(F)cc2)cc1,i,i,-5.3*,i,i,i,i,i,62%*,i,i,
O=C(NCCc1ccccn1)c1cc2ccccc2o1,i,i,i,i,i,/,/,/,/,/,/,
O=C(COC(=O)c1cc(S(=O)(=O)N2CCOCC2)ccc1F)NCc1ccco1,i,i,-6.2*,i,i,i,i,i,i,i,i,
